# Assay results published in ChEMBL document CHEMBL4425108, “A Selective and Slowly Reversible Inhibitor of l-Type Amino Acid Transporter 1 (LAT1) Potentiates Antiproliferative Drug Efficacy in Cancer Cells” (J Med Chem, 2016).
# Active and inactive are the calls of the source. The rule behind the calls is not given here.
# Experiments:
# [1] = Unbound AUC (0 to 480 mins) in mouse liver at 23 umol/kg, ip administered as bolus by LC-MS analysis; format: ADME, organism-based; conditions: in vivo
# Outline: (§1)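 Male mice (25 ± 5 g) dosed i.p. as a bolus at 23 µmol/kg in DMSO/hydroxypropyl-β-cyclodextrin/saline vehicle, sampled at time points 10–480 min; plasma and tissue homogenates (1:3 water) analysed by LC-MS. […] Mean ± SEM.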
# [2] = molecular target: T1, Large neutral amino acids transporter small subunit 1 (Homo sapiens, UniProt Q01650); experiment: Drug uptake in human MCF7 cells assessed as LAT1 mediated drug transport per mg of protein at 100 uM measured 30 mins after warm wash by HPLC analysis; format: ADME, cell-based; conditions: mcf7, 0.5 h
# T1 sequence (Q01650 whole entry): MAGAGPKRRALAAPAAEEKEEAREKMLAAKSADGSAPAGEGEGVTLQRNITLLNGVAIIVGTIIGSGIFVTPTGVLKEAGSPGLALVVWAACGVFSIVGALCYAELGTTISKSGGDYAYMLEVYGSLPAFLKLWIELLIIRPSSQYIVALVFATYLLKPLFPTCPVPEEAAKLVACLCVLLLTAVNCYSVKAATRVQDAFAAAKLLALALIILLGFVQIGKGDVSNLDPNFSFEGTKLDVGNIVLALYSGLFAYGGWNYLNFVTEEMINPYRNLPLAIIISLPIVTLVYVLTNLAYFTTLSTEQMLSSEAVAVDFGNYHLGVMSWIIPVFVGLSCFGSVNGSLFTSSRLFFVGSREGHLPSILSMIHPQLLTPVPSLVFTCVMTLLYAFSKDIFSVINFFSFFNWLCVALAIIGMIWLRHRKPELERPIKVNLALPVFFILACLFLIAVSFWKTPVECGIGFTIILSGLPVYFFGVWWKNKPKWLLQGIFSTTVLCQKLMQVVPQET
# Outline: (§2)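 MCF-7 monolayers were incubated with 100 µM compound in HBSS at 37 °C for 5 or 30 min. Cells got three washes with ice-cold or warm (37 °C) HBSS; in the warm 30 min arm they were washed after 5 min and again after 30 min. Lysates (0.1 M NaOH) were quantified by HPLC-UV against a spiked lysate standard curve and normalised to protein (Bio-Rad assay).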
# [3] = tested on: Mus musculus; experiment: Binding affinity to LAT1 in mouse brain assessed as inhibition of [14C]-L-leucine uptake at 23 umol/kg, ip measured 10 mins post perfusion with [14C]-L-leucine; format: functional
# Outline: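 Mice under ketamine/xylazine anaesthesia had the right common carotid artery cannulated. Brains were perfused at 37 °C, 2.5 mL/min, for 30 s with 0.157 µM [14C]-L-leucine, then 2 s with analyte-free buffer at 4 °C. Perfusion took place 10 or 180 min after 23 µmol/kg i.p. dosing.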
# [4] = molecular target: T1, Large neutral amino acids transporter small subunit 1; experiment: Drug uptake in human MCF7 cells assessed as LAT1 mediated drug transport per mg of protein at 100 uM measured 5 mins after warm wash by HPLC analysis; format: ADME, cell-based; conditions: mcf7, 5 min; outline: as §2
# [5] = Cmax in mouse kidney at 23 umol/kg, ip administered as bolus by LC-MS analysis; format: ADME, organism-based; parameters: dose 23 umol/kg, route intraperitoneal; conditions: in vivo
# Outline: (§3)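 Male adult mice (25 ± 5 g) given a single i.p. bolus at 23 µmol/kg. The dosing solution was 1.36 mM in 10% (v/v) DMSO, 20% (w/v) hydroxypropyl-β-cyclodextrin and 0.9% NaCl. Animals were decapitated at seven time points from 10 to 480 min. Plasma and tissues were acetonitrile-precipitated with repaglinide internal standard and analysed by LC-MS. Parameters were derived from concentration–time data, mean ± SEM (n=3).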
# [6] = molecular target: T1, Large neutral amino acids transporter small subunit 1; experiment: Inhibition of LAT1 in human MCF7 cells assessed as potentiation of cisplatin-induced antiproliferative activity by measuring reduction in cell viability at 25 uM measured after 72 hrs by resazurin dye-based fluorimetric analysis
# Outline: (§4)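 MCF-7 cells seeded 2 × 10^4/well on collagen-coated plates, treated one day later in growth medium with inhibitor (25 or 100 µM) plus bestatin or cisplatin (100 µM) for up to 3 days. Viability read daily by resazurin fluorescence (ex 560/em 590 nm). Viability is treated relative to untreated control. Mean ± SD, n=3.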
# [7] = molecular target: T1, Large neutral amino acids transporter small subunit 1; experiment: Binding affinity to LAT1 in human MCF7 cells at 100 uM after 30 mins by HPLC analysis; format: cell-based
# Outline: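 MCF-7 cells given 25-400 µM compound in pre-warmed HBSS (pH 7.4) at 37 °C for 30 min, washed three times with ice-cold HBSS, lysed in 0.1 M NaOH. Lysate quantified by HPLC-UV against a standard curve spiked into cell lysate. Amount normalised to protein (Bio-Rad assay, nmol/mg protein). n=3.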
# [8] = Terminal half life in mouse liver at 23 umol/kg, ip administered as bolus by LC-MS analysis; format: ADME, organism-based; conditions: read-out: beta t1/2; outline: as §3
# [9] = fCmax in mouse liver at 23 umol/kg, ip administered as bolus by LC-MS analysis; format: ADME, organism-based; conditions: in vivo; outline: as §1
# [10] = molecular target: T2, Large neutral amino acids transporter small subunit 2 (Homo sapiens) (UniProt Q9UHI5); experiment: Competitive inhibition of [14C]-L-alanine uptake at LAT2 in human MCF7 cells at 50 to 1000 uM measured during 5 mins by liquid scintillation counting; format: cell-based
# T2 sequence (whole entry): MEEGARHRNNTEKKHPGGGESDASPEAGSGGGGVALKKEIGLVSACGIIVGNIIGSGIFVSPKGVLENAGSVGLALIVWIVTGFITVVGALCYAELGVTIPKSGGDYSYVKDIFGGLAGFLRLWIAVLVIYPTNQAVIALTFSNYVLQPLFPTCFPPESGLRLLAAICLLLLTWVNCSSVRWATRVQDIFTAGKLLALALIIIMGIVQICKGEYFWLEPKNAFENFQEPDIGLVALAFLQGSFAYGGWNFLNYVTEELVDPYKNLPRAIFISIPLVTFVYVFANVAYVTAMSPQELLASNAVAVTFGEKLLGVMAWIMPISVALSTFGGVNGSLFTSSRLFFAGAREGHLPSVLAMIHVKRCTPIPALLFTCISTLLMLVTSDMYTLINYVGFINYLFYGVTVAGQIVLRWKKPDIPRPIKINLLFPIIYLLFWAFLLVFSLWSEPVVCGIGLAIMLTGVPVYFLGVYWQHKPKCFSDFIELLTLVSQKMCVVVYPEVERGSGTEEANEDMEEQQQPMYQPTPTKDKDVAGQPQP
# Outline: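 MCF-7 cells were seeded at 1 × 10^5 cells/well and used one day later. Cells were washed and pre-incubated 10 min at 37 °C in HEPES-buffered HBSS (choline chloride, pH 7.4). Uptake of 10.0 µM [14C]-L-alanine ran 5 min at 37 °C with test agent (1–1000 µM) or DMSO blank. Cells were then given three ice-cold washes, lysed in 0.1 M NaOH and counted by liquid scintillation; n=3.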
# [11] = Ratio of IC50 for human MCF7 cells to IC50 for [14C]-L-leucine uptake at LAT1 in human MCF7 cells
# [12] = AUC (0 to 480 min) in mouse kidney at 23 umol/kg, ip administered as bolus by LC-MS analysis; format: ADME, organism-based; parameters: time < 8 hr, dose 23 umol/kg, route intraperitoneal; conditions: in vivo, 8 h; outline: as §3
# [13] = Cmax in mouse plasma at 23 umol/kg, ip administered as bolus by LC-MS analysis; format: ADME, organism-based; parameters: dose 23 umol/kg, route intraperitoneal; outline: as §3
# [14] = Cmax in mouse brain at 23 umol/kg, ip administered as bolus by LC-MS analysis; format: ADME, organism-based; parameters: dose 23 umol/kg, route intraperitoneal; conditions: in vivo; outline: as §3
# [15] = molecular target: T1, Large neutral amino acids transporter small subunit 1; experiment: Competitive inhibition of [14C]-L-leucine uptake at LAT1 in human MCF7 cells preincubated for 5 mins followed by addition of substrate measured during 5 mins by liquid scintillation counting; format: cell-based
# [16] = molecular target: T1, Large neutral amino acids transporter small subunit 1; experiment: Inhibition of LAT1 in human MCF7 cells assessed as potentiation of bestatin-induced antiproliferative activity by measuring reduction in cell viability at 25 uM measured after 24 hrs by resazurin dye-based fluorimetric analysis; outline: as §4
# [17] = molecular target: T1, Large neutral amino acids transporter small subunit 1; experiment: Inhibition of LAT1 in human MCF7 cells assessed as potentiation of cisplatin-induced antiproliferative activity by measuring reduction in cell viability at 100 uM measured after 72 hrs by resazurin dye-based fluorimetric analysis; outline: as §4
# [18] = AUC (0 to 480 min) in mouse heart at 23 umol/kg, ip administered as bolus by LC-MS analysis; format: ADME, organism-based; parameters: dose 23 umol/kg, time < 8 hr, route intraperitoneal; conditions: in vivo, 8 h; outline: as §3
# [19] = Chemical stability of the compound in Tris-HCl buffer at pH 7.4 and 37 degreeC measured after 24 hrs by HPLC method; format: physicochemical; conditions: pH 7.4, 24 h
# Outline: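 Incubated in isotonic Tris-HCl buffer, pH 7.4, at 37 °C for 24 h; monitored by UV-HPLC.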
structure (smiles),measurement,setting,value
CNC(=O)COc1ccc(-c2c(C#N)c(NC(=O)c3cccc(C[C@H](N)C(=O)O)c3)n3c(nc4ccccc43)c2C#N)cc1,fAUC,[1],18.9 nmol/g/min
same,Drug uptake,[2],0.21 nmol/mg
same,inhibition in vivo at 23 µmol/kg,[3],27%
same,Drug uptake,[4],1.43 nmol/mg
same,Cmax,[5],22.5 nmol/g
same,Activity,[6],49.7%
same,Activity,[7],Active
same,half-life,[8],52.8 min
same,fCmax,[9],0.38 nmol/g
same,inhibition,[10],inactive
same,Ratio IC50,[11],6.9
same,AUC,[12],1426 nmol/g/min
same,Cmax,[13],19.5 µM
same,Cmax,[14],0.2 nmol/g
same,IC50,[15],18.2 µM
same,inhibition,[15],Dose-dependent effect
same,Activity,[16],24.7%
same,Activity,[17],81.9%
same,AUC,[18],249 nmol/g/min
same,Stability,[19],Stable
